pIC50: −log10 of the molar value. In brackets after ≈: the same amount, converted by molar mass. Activity calls are given as the source filed them. No cut-off for these calls is given here.
Tests used:
[1] = Cytotoxicity against human DOHH2 cells assessed as growth inhibition after 72 hrs by CellTiter-Glo luminescent cell viability assay; assay type: functional, DOHH-2; conditions: Homo sapiens, DOHH-2, 72 h
In short: (§1)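 Lymphoma cells seeded at 5000 cells/well, incubated 24 h, then exposed to compounds for 72 h. Viability read by CellTiter-Glo luminescence. GI50 from dose−response curves, mean of two or three independent experiments in triplicate.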

[2] = target: Tyrosine-protein kinase Blk (Homo sapiens, UniProt P51451); assay: Inhibition of Blk (unknown origin) after 1 hr by HTRF assay
In short: (§2)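 Recombinant kinases tested by HTRF KinEase protocol. Enzyme preincubated with inhibitor for a fixed 10 min. IC50 values are means of duplicates.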

[3] = Solubility of the compound in FaSSIF; assay type: ADME
[4] = Cytotoxicity against human SU-DHL6 cells assessed as growth inhibition after 72 hrs by CellTiter-Glo luminescent cell viability assay; assay type: functional, SU-DHL-6; conditions: Homo sapiens, SU-DHL-6, 72 h; in short: as §1
[5] = target: Receptor tyrosine-protein kinase erbB-4 (Homo sapiens, UniProt Q15303); assay: Inhibition of HER4 (unknown origin) after 1 hr by HTRF assay; in short: as §2
[6] = target: T1, Tyrosine-protein kinase BTK (Homo sapiens, UniProt Q06187); assay: Inhibition of Btk phosphorylation at Tyr551 in human Ramos cells after 1 hr by Western blot analysis; assay type: cell-based
[7] = target: T1, Tyrosine-protein kinase BTK; assay: Irreversible inhibition of Btk phosphorylation at Tyr551 in human Ramos cells at 1 uM incubated for 1 hr followed by compound washout with fresh media measured after 2 hrs by Western blot analysis; assay type: cell-based
In short: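 Ramos cells (5 × 10⁵) seeded overnight, treated with compound 1 h, then washed out with fresh media for 2 h. Cells stimulated with goat anti-human IgM for 3−5 min, lysed by boiling in SDS buffer, and Btk Tyr551 phosphorylation assessed by Western blot.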

[8] = target: Receptor tyrosine-protein kinase erbB-2 (Homo sapiens, UniProt P04626); assay: Inhibition of HER2 (unknown origin) after 1 hr by HTRF assay; in short: as §2
[9] = Stability of the compound in FaSSIF assessed as compound remaining at 1 uM measured at 24 hrs by LC-MS analysis; assay type: ADME; conditions: read-out: Stability
In short: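 Compound solutions in FaSSIF shaken at 350 rpm at 37 °C. Samples taken at 2, 6, 10 and 24 h and quantified by LC−MS as % remaining.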

[10] = target: T1, Tyrosine-protein kinase BTK; assay: Binding affinity to Btk kinase domain (387 to 659) (unknown origin) assessed as compound-protein covalent adduct formation at 1:3 protein to compound molar ratio at 4 degC after 1 hr by LC-MS analysis
In short: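 Btk kinase domain (residues 387−659, MW 32136) incubated with 3 equiv of compound at 4 °C for 1 h. Mass spectrometry of the intact protein checked for mass peak shift consistent with 1-to-1 protein−compound adducts.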

[11] = Clearance in mouse liver microsomes by LC-MS/MS analysis; assay type: ADME; conditions: read-out: CLH
In short: (§3)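 Liver microsomes incubated with compound and NADPH at 37 °C. Samples taken at several time points, centrifuged, and supernatants analyzed by LC−MS/MS. t1/2 and CL calculated by first-order kinetics. Testosterone, propranolol and clozapine served as positive controls.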

[12] = Cytotoxicity against human Pfeiffer cells assessed as growth inhibition after 72 hrs by CellTiter-Glo luminescent cell viability assay; assay type: functional; conditions: Homo sapiens, Pfeiffer, 72 h; in short: as §1
[13] = Half life in ICR mouse at 1 mg/kg, iv by LC-MS analysis; assay type: ADME, organism-based; parameters: dose 1 mg/kg, route intravenous; conditions: in vivo
In short: (§4)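 ICR mice (n = 3) given a single intravenous injection at 1 mg/kg. Blood sampled at various time points and analyzed by LC−MS to derive t1/2, CL and Vss.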

[14] = target: T1, Tyrosine-protein kinase BTK; assay: Inhibition of Btk (unknown origin) after 1 hr by HTRF assay; in short: as §2
[15] = target: Cytoplasmic tyrosine-protein kinase BMX (Homo sapiens, UniProt P51813); assay: Inhibition of Bmx (unknown origin) after 1 hr by HTRF assay; in short: as §2
[16] = Volume of distribution at steady state in ICR mouse at 1 mg/kg, iv by LC-MS analysis; assay type: ADME, organism-based; parameters: dose 1 mg/kg, route intravenous; conditions: in vivo, read-out: Vdss; in short: as §4
[17] = target: Tyrosine-protein kinase ITK/TSK (Homo sapiens, UniProt Q08881); assay: Inhibition of Itk (unknown origin) after 1 hr by HTRF assay; in short: as §2
WSU-NHL = assay: Cytotoxicity against human WSU-NHL cells assessed as growth inhibition after 72 hrs by CellTiter-Glo luminescent cell viability assay; assay type: functional; in short: as §1
[18] = Half life in mouse liver microsomes by LC-MS/MS analysis; assay type: ADME; in short: as §3
[19] = Clearance in ICR mouse at 1 mg/kg, iv by LC-MS analysis; assay type: ADME, organism-based; parameters: dose 1 mg/kg, route intravenous; conditions: in vivo; in short: as §4
[20] = target: Tyrosine-protein kinase JAK3 (Homo sapiens, UniProt P52333); assay: Inhibition of Jak3 (unknown origin) after 1 hr by HTRF assay; in short: as §2
[21] = system: Liver microsomes (Mus musculus); assay: Clearance in mouse liver microsomes by LC-MS/MS analysis
[22] = target: Tyrosine-protein kinase Tec (Homo sapiens, UniProt P42680); assay: Inhibition of Tec (unknown origin) after 1 hr by HTRF assay; in short: as §2
[23] = target: Epidermal growth factor receptor (Homo sapiens, UniProt P00533); assay: Inhibition of EGFR (unknown origin) after 1 hr by HTRF assay
In short: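 Commercial recombinant kinase, assayed in the HTRF KinEase format following the kit protocol. Enzyme and inhibitor were preincubated for a fixed 10 min before the reaction.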

[24] = target: Tyrosine-protein kinase TXK (Homo sapiens, UniProt P42681); assay: Inhibition of Rlk (unknown origin) after 1 hr by HTRF assay; in short: as §2
[25] = target: T1, Tyrosine-protein kinase BTK; assay: Inhibition of Btk in human Ramos cells assessed as inhibition of PLC-gamma2 phosphorylation at Tyr1217 after 1 hr by Western blot analysis; assay type: cell-based

T1 sequence (Q06187 whole entry): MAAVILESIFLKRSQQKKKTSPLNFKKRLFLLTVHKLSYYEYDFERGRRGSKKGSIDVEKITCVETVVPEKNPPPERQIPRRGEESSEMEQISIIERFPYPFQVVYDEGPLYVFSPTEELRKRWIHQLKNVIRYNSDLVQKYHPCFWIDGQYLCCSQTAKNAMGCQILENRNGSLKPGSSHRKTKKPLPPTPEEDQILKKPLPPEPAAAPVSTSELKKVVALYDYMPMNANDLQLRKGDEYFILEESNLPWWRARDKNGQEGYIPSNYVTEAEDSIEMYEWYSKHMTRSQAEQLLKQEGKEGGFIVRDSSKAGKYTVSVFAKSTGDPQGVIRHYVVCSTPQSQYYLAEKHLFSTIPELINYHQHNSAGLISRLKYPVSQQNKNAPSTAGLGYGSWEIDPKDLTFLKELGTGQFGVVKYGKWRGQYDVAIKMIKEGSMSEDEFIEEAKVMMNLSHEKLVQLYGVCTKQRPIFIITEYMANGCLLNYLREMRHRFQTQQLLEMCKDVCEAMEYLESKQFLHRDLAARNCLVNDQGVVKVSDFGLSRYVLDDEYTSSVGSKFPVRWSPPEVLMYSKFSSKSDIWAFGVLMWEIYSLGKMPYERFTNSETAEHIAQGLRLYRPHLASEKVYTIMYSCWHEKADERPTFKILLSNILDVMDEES
Tyrosine-protein kinase Blk, sequence (P51451 whole entry): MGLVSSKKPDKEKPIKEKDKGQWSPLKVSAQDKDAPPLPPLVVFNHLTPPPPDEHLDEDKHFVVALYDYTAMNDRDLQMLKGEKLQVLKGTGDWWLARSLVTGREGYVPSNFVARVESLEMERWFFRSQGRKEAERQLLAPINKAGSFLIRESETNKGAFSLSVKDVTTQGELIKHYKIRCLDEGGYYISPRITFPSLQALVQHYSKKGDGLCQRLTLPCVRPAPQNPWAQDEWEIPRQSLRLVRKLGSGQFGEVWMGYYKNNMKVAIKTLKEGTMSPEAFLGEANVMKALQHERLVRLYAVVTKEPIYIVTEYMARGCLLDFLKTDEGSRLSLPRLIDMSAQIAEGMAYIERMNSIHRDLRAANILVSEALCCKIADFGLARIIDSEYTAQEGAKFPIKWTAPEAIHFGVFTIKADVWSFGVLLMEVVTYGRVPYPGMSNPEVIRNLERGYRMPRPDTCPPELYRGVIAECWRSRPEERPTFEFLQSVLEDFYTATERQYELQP
Cytoplasmic tyrosine-protein kinase BMX, sequence (P51813 whole entry): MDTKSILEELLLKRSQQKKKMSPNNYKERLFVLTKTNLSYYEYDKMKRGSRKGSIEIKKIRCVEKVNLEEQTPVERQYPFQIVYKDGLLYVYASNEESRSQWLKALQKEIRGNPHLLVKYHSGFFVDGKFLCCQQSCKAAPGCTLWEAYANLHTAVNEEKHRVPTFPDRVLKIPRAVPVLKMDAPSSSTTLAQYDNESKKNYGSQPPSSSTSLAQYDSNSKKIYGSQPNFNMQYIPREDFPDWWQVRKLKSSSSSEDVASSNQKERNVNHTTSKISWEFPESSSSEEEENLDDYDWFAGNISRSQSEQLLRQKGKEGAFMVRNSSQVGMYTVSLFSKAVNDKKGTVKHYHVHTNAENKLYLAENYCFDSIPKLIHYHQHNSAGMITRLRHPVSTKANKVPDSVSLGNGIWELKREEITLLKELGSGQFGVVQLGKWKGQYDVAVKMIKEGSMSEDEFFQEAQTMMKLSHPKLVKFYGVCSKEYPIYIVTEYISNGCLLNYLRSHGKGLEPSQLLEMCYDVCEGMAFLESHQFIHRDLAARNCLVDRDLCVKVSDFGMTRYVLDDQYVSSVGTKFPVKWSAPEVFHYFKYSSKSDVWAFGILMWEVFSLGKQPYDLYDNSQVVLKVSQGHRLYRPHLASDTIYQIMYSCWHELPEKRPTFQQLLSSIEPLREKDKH
Tyrosine-protein kinase TXK, sequence (P42681 whole entry): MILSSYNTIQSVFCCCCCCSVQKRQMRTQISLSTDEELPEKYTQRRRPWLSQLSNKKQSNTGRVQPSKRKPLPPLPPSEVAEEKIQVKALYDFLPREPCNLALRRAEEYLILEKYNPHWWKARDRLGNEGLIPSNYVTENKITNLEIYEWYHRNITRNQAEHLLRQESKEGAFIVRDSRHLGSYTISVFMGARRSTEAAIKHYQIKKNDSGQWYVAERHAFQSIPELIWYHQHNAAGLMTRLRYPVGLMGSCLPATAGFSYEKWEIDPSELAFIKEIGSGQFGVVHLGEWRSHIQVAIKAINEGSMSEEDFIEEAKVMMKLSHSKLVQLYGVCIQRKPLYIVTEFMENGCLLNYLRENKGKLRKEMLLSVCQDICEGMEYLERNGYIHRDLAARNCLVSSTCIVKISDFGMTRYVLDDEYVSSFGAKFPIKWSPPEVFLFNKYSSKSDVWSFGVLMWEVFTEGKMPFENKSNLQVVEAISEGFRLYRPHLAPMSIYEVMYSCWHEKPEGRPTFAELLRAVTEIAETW
Tyrosine-protein kinase Tec, sequence (P42680 whole entry): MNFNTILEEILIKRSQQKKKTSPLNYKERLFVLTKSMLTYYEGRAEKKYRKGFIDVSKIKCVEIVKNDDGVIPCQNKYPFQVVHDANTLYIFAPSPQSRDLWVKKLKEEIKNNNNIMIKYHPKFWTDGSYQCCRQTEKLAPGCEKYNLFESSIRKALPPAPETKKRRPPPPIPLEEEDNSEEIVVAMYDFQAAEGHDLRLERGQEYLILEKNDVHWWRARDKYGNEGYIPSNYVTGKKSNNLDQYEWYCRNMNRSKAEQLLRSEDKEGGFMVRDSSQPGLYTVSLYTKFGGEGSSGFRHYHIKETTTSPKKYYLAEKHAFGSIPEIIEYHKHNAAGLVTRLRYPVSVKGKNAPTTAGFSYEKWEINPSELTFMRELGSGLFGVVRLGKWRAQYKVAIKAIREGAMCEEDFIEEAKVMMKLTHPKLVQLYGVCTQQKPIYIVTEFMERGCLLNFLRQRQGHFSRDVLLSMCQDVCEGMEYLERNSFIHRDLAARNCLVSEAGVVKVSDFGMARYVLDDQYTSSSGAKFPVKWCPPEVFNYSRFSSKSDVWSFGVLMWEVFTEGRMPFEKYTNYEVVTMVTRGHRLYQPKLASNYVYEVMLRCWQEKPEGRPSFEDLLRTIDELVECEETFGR
Epidermal growth factor receptor, sequence (P00533 whole entry): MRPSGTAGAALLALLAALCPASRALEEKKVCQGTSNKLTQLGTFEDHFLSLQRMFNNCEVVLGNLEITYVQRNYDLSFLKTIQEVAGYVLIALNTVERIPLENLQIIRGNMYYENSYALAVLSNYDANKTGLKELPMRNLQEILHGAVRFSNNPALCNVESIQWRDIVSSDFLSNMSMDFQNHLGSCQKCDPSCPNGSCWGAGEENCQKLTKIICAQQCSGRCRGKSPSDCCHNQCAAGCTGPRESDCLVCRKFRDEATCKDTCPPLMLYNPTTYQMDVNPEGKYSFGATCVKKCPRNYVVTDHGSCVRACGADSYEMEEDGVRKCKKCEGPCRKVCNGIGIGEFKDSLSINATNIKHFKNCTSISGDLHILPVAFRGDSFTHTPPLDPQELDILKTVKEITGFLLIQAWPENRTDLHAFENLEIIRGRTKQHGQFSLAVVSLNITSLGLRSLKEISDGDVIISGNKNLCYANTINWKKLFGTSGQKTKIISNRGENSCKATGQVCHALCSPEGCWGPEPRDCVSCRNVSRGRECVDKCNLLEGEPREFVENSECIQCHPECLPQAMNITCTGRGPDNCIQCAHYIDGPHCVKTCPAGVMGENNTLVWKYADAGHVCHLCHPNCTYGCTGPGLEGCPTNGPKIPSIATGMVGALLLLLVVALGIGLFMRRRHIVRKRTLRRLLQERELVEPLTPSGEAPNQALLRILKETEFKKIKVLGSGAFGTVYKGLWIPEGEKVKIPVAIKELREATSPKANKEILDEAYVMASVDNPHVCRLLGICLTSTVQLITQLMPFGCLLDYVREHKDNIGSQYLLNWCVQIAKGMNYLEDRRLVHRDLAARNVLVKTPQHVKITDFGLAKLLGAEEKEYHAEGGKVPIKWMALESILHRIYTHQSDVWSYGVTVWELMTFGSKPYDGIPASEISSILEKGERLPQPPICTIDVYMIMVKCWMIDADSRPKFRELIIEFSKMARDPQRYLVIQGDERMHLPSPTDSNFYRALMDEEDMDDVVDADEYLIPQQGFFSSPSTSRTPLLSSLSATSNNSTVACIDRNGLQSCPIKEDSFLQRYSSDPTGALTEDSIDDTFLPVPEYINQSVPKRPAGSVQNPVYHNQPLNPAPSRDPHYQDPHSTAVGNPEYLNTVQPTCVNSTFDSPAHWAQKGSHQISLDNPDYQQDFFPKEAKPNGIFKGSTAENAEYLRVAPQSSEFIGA
Tyrosine-protein kinase ITK/TSK, sequence (Q08881 whole entry): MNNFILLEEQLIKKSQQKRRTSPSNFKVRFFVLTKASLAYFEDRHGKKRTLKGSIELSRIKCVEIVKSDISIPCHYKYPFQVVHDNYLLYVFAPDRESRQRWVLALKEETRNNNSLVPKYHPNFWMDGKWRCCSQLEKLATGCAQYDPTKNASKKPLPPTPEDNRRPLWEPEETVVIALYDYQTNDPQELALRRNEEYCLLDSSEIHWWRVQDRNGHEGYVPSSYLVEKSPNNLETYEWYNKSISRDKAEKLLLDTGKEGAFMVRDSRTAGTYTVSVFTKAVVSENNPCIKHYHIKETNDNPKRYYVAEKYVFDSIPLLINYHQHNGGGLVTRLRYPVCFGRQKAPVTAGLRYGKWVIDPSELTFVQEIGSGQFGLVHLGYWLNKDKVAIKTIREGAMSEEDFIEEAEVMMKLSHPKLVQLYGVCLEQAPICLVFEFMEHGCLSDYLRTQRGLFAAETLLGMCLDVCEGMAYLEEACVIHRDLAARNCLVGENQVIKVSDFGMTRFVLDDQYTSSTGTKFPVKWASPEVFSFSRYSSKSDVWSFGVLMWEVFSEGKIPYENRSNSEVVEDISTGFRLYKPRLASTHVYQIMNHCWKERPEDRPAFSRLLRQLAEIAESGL

Q: Which GI50 [1] does the source give for `C=CC(=O)NCC(=O)Nc1cccc(Nc2ncc(NC(=O)c3cc(NC(=O)c4cccc(C(F)(F)F)c4)ccc3C)cn2)c1` here?
A: The GI50 was 40 nM.

Q: And the pIC50 [2]?
A: Its pIC50 is 8.38.

Q: What about the solubility [3] of the same molecule?
A: The solubility was 2.23 µM (≈ 1.38 µg/mL).

Q: What about the GI50 [4] of the same molecule?
A: The GI50 was 43 nM.

Q: What about the pIC50 [5] of the same molecule?
A: Its pIC50 is 8.48.

Q: And the pIC50 [6]?
A: Its pIC50 is 7.89.

Q: And the inhibition [7]?
A: The inhibition was “Active”.

Q: What about the pIC50 [8] of the same molecule?
A: The pIC50 was 8.15.

Q: What about the remaining at 24 h, 1 µM [9] of the same molecule?
A: Its remaining at 24 h, 1 µM is 99%.

Q: And the Activity [10]?
A: The Activity was “Active”.

Q: And the microsomal CLint [11]?
A: Its microsomal CLint is 28.1 µL/min/mg.

Q: And the GI50 [12]?
A: Its GI50 is 8 nM.

Q: And the half-life [13]?
A: Its half-life is 36 min.

Q: What about the pIC50 [14] of the same molecule?
A: Its pIC50 is > 8.36.

Q: And the pIC50 [15]?
A: The pIC50 was 9.15.

Q: And the Vd [16]?
A: Its Vd is 0.13 L/kg.

Q: What about the pIC50 [17] of the same molecule?
A: Its pIC50 is < 4.52.

Q: What about the GI50 (WSU-NHL) of the same molecule?
A: Its GI50 is 29 nM.

Q: What about the half-life [18] of the same molecule?
A: Its half-life is 35.4 min.

Q: What about the clearance [19] of the same molecule?
A: Its clearance is 11.5 mL/min/kg.

Q: And the pIC50 [20]?
A: The pIC50 was 5.20.

Q: What about the CLH [21] of the same molecule?
A: Its CLH is 49.8 mL/min/kg.

Q: What about the pIC50 [22] of the same molecule?
A: Its pIC50 is 8.20.

Q: What about the pIC50 [23] of the same molecule?
A: Its pIC50 is 8.15.

Q: What about the pIC50 [24] of the same molecule?
A: The pIC50 was 8.85.

Q: What about the pIC50 [25] of the same molecule?
A: The pIC50 was 7.89.

From ChEMBL document CHEMBL3286193, “Discovery of a series of 2,5-diaminopyrimidine covalent irreversible inhibitors of Bruton's tyrosine kinase with in vivo antitumor activity” (J Med Chem, 2014)
